The values below come from PubChem BioAssay AID504382 (The Scripps Research Institute Molecular Screening Center, 2011).

Hit rate of the full screen: of about 2,500 compounds, about 460 (18%) were called active. These entries were drawn from the full list. Values without a mark were called inactive.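 How the source made its calls: active means mean activation above a cutoff of low control average plus 3 SD from the earlier screen (cut at about 12% in these data); inactive means the rest.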

This assay in a line: IANBD-channel fluorescence artefacts in buffer – biochemical, artefact control for cardiac RTF calcium sensitizer project, confirmation (AID 504382). The conditions noted are these: IANBD fluorescence interference counterscreen, EC20 Ca2+, at 7.2 µM, stronger effect = higher value, scaled: EC20 calcium 0, EC100 calcium 100. The procedure, abridged: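 Doses – one dose of 7.2 µM, 0.7% DMSO · Buffer or medium – MOPS/KCl/MgCl2/EGTA/NTA/DTT buffer, pH 7.2 · Probe or stimulus – Ca2+ fixed at EC20, 0.472 mM · Measured by – fluorescence intensity, excitation 480 nm, emission 540 nm · Read-out – fluorescence interference versus control range · Timing – 15 min compound exposure at 25 °C · Replication – triplicate wells per compound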
As to `C=C1CCN(C(CC(C)C)C(=O)OC)S(=O)(=O)c2ccccc21` (centres undefined), the fluorescence artifact activation was 0.08%.

Take `CC(C)C[C@@H](CN=[N+]=[N-])N1CCN(C)CCC1=O`: the fluorescence artifact activation was 0.09%.

Take `Cc1cc(C)c2c(SC(C)C)nc(N)nc2n1`: the fluorescence artifact activation was 5.3%.

Regarding `CC1=C(C(=O)OCCCCCl)C(c2cc3c(cc2Br)OCO3)NC(=O)N1` (centres undefined), the fluorescence artifact activation was -0.02%.

Consider `CCOC(=O)c1sc(N)c(C#N)c1COC(=O)CNC(=O)c1cc(OC)c(OC)c(OC)c1`, for which the fluorescence artifact activation is 3.51%.

As to `Cc1cc2nc3c(=O)n(C4CCCCC4)c(=O)[nH]c3nc2cc1N`, the fluorescence artifact activation was 9.65%.

Take `CCOc1ccc(C2OC34CCCCC3C(C#N)(C#N)C2(C#N)C(=N)O4)cc1OC` (centres undefined): the fluorescence artifact activation was 0.1%.

Consider `CCCN1C(=O)c2cccc3c(N4CCCCC4)ccc(c23)C1=O`, for which the fluorescence artifact activation was 0.47%.

For the molecule `CCOc1ccccc1N1CCN(CC(=O)c2c(N)n(C)c(=O)n(C)c2=O)CC1`, the fluorescence artifact activation is 2.53%.

On to `CC(C)N1CC=C2C(C#N)=C(N)C(C#N)(C#N)C(c3ccccc3)C2C1` (centres undefined), for which the fluorescence artifact activation is 0.48%.

For `O=C(C1=NN[C@@H]2C(=O)N(c3ccccc3C(F)(F)F)C(=O)[C@H]12)c1ccc2ccccc2n1`, the fluorescence artifact activation was 22.3% (active).

For `Cc1ccc(Cn2nc(C)c(NC(=O)C3(C)CC3(Br)Br)c2C)cc1` (centres undefined), the fluorescence artifact activation is 6.32%.

`CCOC(=O)C(C)Sc1nnc(Cc2cc(=O)[nH]c(=O)[nH]2)n1-c1ccc(Cl)cc1` (centres undefined): the fluorescence artifact activation was 0.21%.

Consider `CCc1cc(=O)n2c([nH]c3ccccc32)c1C#N`, for which the fluorescence artifact activation is 0.24%.

Regarding `CCN(CC)C(=S)SCC(=O)c1c(C)[nH]c2ccccc12`, the fluorescence artifact activation is 7.38%.

`Cc1c2c(n3c(nc4ccccc43)c1C#N)N(CCN1CCOCC1)CC2`: the fluorescence artifact activation is 0.13%.

`CC(C)CN1CCC(C(=O)N2CCN(c3ccccc3F)CC2)CC1`: the fluorescence artifact activation is -0.02%.

Take `Cc1ccc(S(=O)(=O)Nc2ccc3ncccc3c2[N+](=O)[O-])cc1`: the fluorescence artifact activation was 0.33%.

For the molecule `CC[n+]1c(/C=C2\Sc3ccccc3N2C)ccc2cccc(C)c21`, the fluorescence artifact activation is 0.11%.

On to `CN(C)NC(=O)c1ccc([N+](=O)[O-])s1`, for which the fluorescence artifact activation was 7.24%.

As for `COc1ccc(COc2cc(-c3cccc(OC)c3)nc3ccc(NC(=O)c4ccc(C)cc4)cc23)cc1`, the fluorescence artifact activation is 0.13%.

With `Cc1ccccc1C(=O)NCCCc1ccccc1`, the fluorescence artifact activation was 0.02%.

Regarding `O=C(COC(=O)C1CCC1)NCc1ccccc1`, the fluorescence artifact activation was 82.9% (active).

On to `CCCc1cc(=O)[nH]c(SCC)n1`, for which the fluorescence artifact activation is 0.11%.

As to `CCc1ccc2c(COC(=O)CNS(=O)(=O)c3ccc(NC(C)=O)cc3)cc(=O)oc2c1`, the fluorescence artifact activation was 2.6%.

As for `COc1ccc(CNS(=O)(=O)c2cc(-c3cc(C)no3)ccc2OC)cc1OC`, the fluorescence artifact activation is 2.41%.

On to `CN1CC=C2C(C#N)=C(N)C(C#N)(C#N)[C@H](c3ccoc3)[C@H]2C1`, for which the fluorescence artifact activation is 8.68%.

Regarding `COc1cc(/C=C(\C#N)c2nc3ccccc3[nH]2)ccc1O`, the fluorescence artifact activation is 0.06%.

Turning to `CC1CCCCN1C(=O)Cn1nnc(-c2cccnc2)n1` (centres undefined), the fluorescence artifact activation is 1.03%.

In the case of `CCOCCn1c(CN2CCN(CC)CC2)nc2c1c(=O)n(C)c(=O)n2C`, the fluorescence artifact activation was 21.1% (active).

`CCN1/C(=C/c2ccc3cc(C)cc(C)c3[n+]2CC)Sc2cc(C)ccc21`: the fluorescence artifact activation was 0.44%.

As to `CCN1C(=O)/C(=C/C=C2/CCCN2C)OC1=S`, the fluorescence artifact activation is 0.08%.

In the case of `CSc1ccc(C2NC(=O)c3c(sc4c3CCN(C)C4)N2)cc1` (centres undefined), the fluorescence artifact activation was 4.52%.

With `COc1ccc(C(=O)c2sc3nc(C)cc(-c4cccs4)c3c2N)cc1OC`, the fluorescence artifact activation is 0.66%.

Regarding `CCCN(CCC)S(=O)(=O)c1ccc(C(=O)OCCN2C(=O)c3cccc4c(N5CCOCC5)ccc(c34)C2=O)cc1`, the fluorescence artifact activation is 4.63%.

Regarding `O=[N+]([O-])c1ccc(N/N=C/c2ccc(OCc3cccc4ccccc34)cc2)nc1`, the fluorescence artifact activation was -0.02%.

Turning to `O=C(O)CSc1ncnc2scc(-c3ccc(Br)cc3)c12`, the fluorescence artifact activation was 0.71%.

Consider `COC(=O)C1=C(C)NC(=O)/C1=C\N(C)C`, for which the fluorescence artifact activation is 5.29%.

Take `Cc1ccc(C)c(NC(=O)COC(=O)Cc2ccsc2)c1`: the fluorescence artifact activation is 0.03%.

On to `COc1ccc(/C=C2\SC(=S)N(CCCC(=O)Nc3ccccc3C(=O)O)C2=O)cc1OC`, for which the fluorescence artifact activation is 5.03%.

For `C/C(=N/Nc1ccnc2cc(Cl)ccc12)c1ccc(N)cc1`, the fluorescence artifact activation was 2.55%.

On to `CSc1ccc(C2C(C(=O)c3ccco3)=C(O)C(=O)N2c2nnc(SC)s2)cc1` (centres undefined), for which the fluorescence artifact activation was 7.57%.

For `COc1ccc(C)cc1Nc1n[n+](-c2ccccc2)c(-c2cc([N+](=O)[O-])cc(OC)c2O)s1`, the fluorescence artifact activation is -0.11%.

Take `Nc1ccc2nc(-c3ccccc3)cnc2c1`: the fluorescence artifact activation is 26.1% (active).

As to `CS(=O)(=O)Nc1nc2n(n1)C(c1ccccc1)C=C(c1ccc(Br)cc1)N2` (centres undefined), the fluorescence artifact activation is 13% (active).

With `CN1CCN(c2ccc(-c3cccc(NC(=O)COc4ccccc4)c3)nn2)CC1`, the fluorescence artifact activation was 9.37%.

As to `COCCn1c(C)cc(C(=O)COC(=O)c2ccc(Cl)c(S(N)(=O)=O)c2)c1C`, the fluorescence artifact activation was 3.98%.

As for `O=C(c1ccccc1)N1CCN(CC#CC2(O)CCCCC2)CC1`, the fluorescence artifact activation was -0.05%.

With `COC(=O)C1=C(C(=O)OC)[C@@H]2Nc3ccccc3[C@@]23C[C@@H](C(=O)OC)N(C(=O)c2cccs2)C3=N1`, the fluorescence artifact activation is 11.6%.

In the case of `CCOC(=O)c1sc2nc(C)nc(SCC(=O)NC3CCS(=O)(=O)C3)c2c1C` (centres undefined), the fluorescence artifact activation is 8.03%.

In the case of `CC(C)(C)OC(=O)[C@H](Cc1ccccc1)NC(=O)c1nc[nH]c1C(=O)NCc1ccccc1`, the fluorescence artifact activation is 4.14%.

Consider `COc1cccc(/C(O)=C/c2nc3ccc(C(=O)NCCc4cccc(C)c4)cc3[nH]c2=O)c1`, for which the fluorescence artifact activation is 0.04%.

In the case of `COc1ccc(C(=O)/C=C/c2cn(CC(O)CN3CCN(C)CC3)c3ccccc23)cc1OC` (centres undefined), the fluorescence artifact activation was 18.9% (active).

With `Cc1ccc(C(=O)COC(=O)C2CCC2)cc1`, the fluorescence artifact activation is 7.89%.

Turning to `CCOC(=O)C1=C(C)N=c2s/c(=C/c3ccc(OCC(=O)O)c(OC)c3)c(=O)n2C1c1ccc(Cl)cc1` (centres undefined), the fluorescence artifact activation was -0.04%.

For the molecule `O=C(COc1ccccc1)NC(=S)Nc1cccc(NC(=O)c2ccccc2Cl)c1`, the fluorescence artifact activation was 0.01%.

As to `COC(=O)c1sccc1Oc1ccc(Cl)cc1N1C(=O)CCC1=O`, the fluorescence artifact activation was 0.03%.

For `CCN(CC)c1ccc(C=Nc2cc(C)ccc2C)c(O)c1`, the fluorescence artifact activation was 1.34%.

As to `COc1cccc2c1OC1(C)CC2NC(=O)N1Cc1ccccc1` (centres undefined), the fluorescence artifact activation is 1.11%.

With `CN1CCCc2cc3c(C(F)(F)F)cc(=O)oc3nc21`, the fluorescence artifact activation was 1.21%.

`Cc1ccc(-c2nc(N)n(C(=O)c3cccnc3)n2)cc1`: the fluorescence artifact activation was 57.1% (active).

For `COC(=O)C/C(O)=C(/N=Nc1cccc(C(F)(F)F)c1)C(=O)OC`, the fluorescence artifact activation is 0.94%.

Regarding `CCc1ccc(-n2c(O)c(C=NCCN(CC)CC)c(=O)[nH]c2=O)cc1`, the fluorescence artifact activation is 2.92%.

In the case of `O=C(O)CCCN1C(=O)/C(=C/c2cn(-c3ccccc3)nc2-c2cccs2)SC1=S`, the fluorescence artifact activation is 54.1% (active).

As for `COC1C(CO)OC(n2c3c(Cl)cccc3c3c4c(c5c6cccc(Cl)c6[nH]c5c32)C(=O)NC4=O)C(O)C1O` (centres undefined), the fluorescence artifact activation was 0.02%.

Regarding `O=C1c2cccc3cc([N+](=O)[O-])cc(c23)C(=O)N1CCN1CCCC1`, the fluorescence artifact activation is 0.08%.

Take `NS(=O)(=O)c1ccc(-c2ccc(/C=C3\SC(=S)N(C4CCS(=O)(=O)C4)C3=O)o2)cc1` (centres undefined): the fluorescence artifact activation is 3.08%.

In the case of `CCCC1OC23CCCCC2C(C#N)(C#N)C1(C#N)C(=N)O3` (centres undefined), the fluorescence artifact activation is 36.8% (active).

Turning to `CCOC(=O)c1cc2n(c1N)-c1ccccc1C2=O`, the fluorescence artifact activation is 19.5% (active).

For `O=C(O)c1ccccc1CSc1nnnn1-c1ccccc1`, the fluorescence artifact activation was 13.5% (active).

Take `CC(=O)c1ccc(S(=O)(=O)Nc2ccc(C(=O)N3CCC3)cc2)cc1`: the fluorescence artifact activation is 0.27%.

As to `COc1ccccc1CNc1cc(C)ccc1C`, the fluorescence artifact activation was 415% (active).

Consider `Cc1occc1C(=O)Nc1cccc([N+](=O)[O-])c1`, for which the fluorescence artifact activation is 11.4%.

For `N=c1c2c(ncn1Cc1ccco1)Oc1cc(O)ccc1C2c1ccccc1` (centres undefined), the fluorescence artifact activation is 20% (active).

Regarding `S=C(Nc1cc(Cl)ccc1Oc1ccccc1)N1CCN(c2ccccn2)CC1`, the fluorescence artifact activation was 23.1% (active).

For the molecule `CCCCN1C(=O)/C(=C/C=C2\Oc3ccccc3N2CC)SC1=S`, the fluorescence artifact activation is 16.6% (active).

Turning to `CCN1C(=O)c2cccc3c(N)ccc(c23)C1=O`, the fluorescence artifact activation is 0.02%.

As for `CC(C)(C)NC(=O)[C@@H]1CN(Cc2cccnc2)CCN1C[C@@H](O)C[C@@H](Cc1ccccc1)C(=O)N[C@H]1c2ccccc2C[C@H]1O`, the fluorescence artifact activation was 54.1% (active).

For `COc1ccc(-n2nc3c(N4CCC(C(=O)N5CCC(C)CC5)CC4)nnc(C)c3c2C)cc1`, the fluorescence artifact activation was 0.01%.

Regarding `N#CC1(C#N)C(c2ccccc2)OC23CCCCC2C1(C#N)C(=N)O3` (centres undefined), the fluorescence artifact activation was 0.04%.

As to `CN(C)c1ccc(N=Cc2nc(-c3ccccc3)oc2O)cc1`, the fluorescence artifact activation was 7.65%.

For `COc1ccc(OC(C)C(=O)Nc2cccc(OC)c2)cc1` (centres undefined), the fluorescence artifact activation is 0.45%.

As to `CCN(CC(=O)Nc1c(F)cccc1F)C(=O)CNC(=O)COc1ccccc1`, the fluorescence artifact activation is -0.06%.

As to `Cn1cccc1/C=C1/SC(=S)N(CC(=O)O)C1=O`, the fluorescence artifact activation was 52.3% (active).

As for `CCCNC(=O)Cn1c(=O)/c(=C/c2ccc(-c3ccc([N+](=O)[O-])cc3)o2)s/c1=C\C(=O)C(C)(C)C`, the fluorescence artifact activation was 10.3%.

As to `C/C(=N/NC(=O)CNC(=O)Cc1ccccc1)c1ccco1`, the fluorescence artifact activation was 0%.

With `Cc1ccc(/C=C/C(=O)Nc2cccc3cccnc23)o1`, the fluorescence artifact activation was 4.18%.

Take `Cc1nccc(-c2cccc(N/N=C(\C#N)C(=O)c3ccccc3)c2)n1`: the fluorescence artifact activation was -0.02%.

In the case of `Cc1cc(/C=C2/NC(=O)N(Cc3ccccc3F)C2=O)c(C)n1C`, the fluorescence artifact activation was 5.71%.

Consider `C=CCOc1ccc(/C=C2\SC(=Nc3cccnc3)NC2=O)cc1`, for which the fluorescence artifact activation was 0.04%.

With `CCOc1ccc(Cn2c3ccc(OC)cc3c3nc4ccccc4nc32)cc1`, the fluorescence artifact activation is 23.1% (active).

On to `CCCCNC(=O)Nc1nnc(-c2ccccc2)o1`, for which the fluorescence artifact activation was 0.13%.

On to `Cn1c2c(c(=O)n(C)c1=O)C(C(F)(F)F)(C(F)(F)F)N=C(CCC1CCCCC1)N2`, for which the fluorescence artifact activation is 0.01%.

With `Cc1ccc(S(=O)(=O)N2CC(C(=O)O)=CC[C@H]2c2ccc(Cl)cc2)cc1`, the fluorescence artifact activation is 0.03%.

With `O=C(NCC1CCCO1)c1c(O)nc2sccn2c1=O` (centres undefined), the fluorescence artifact activation was 1.06%.

With `CCCN1C=CC(=CC=C(C#N)C#N)C=C1`, the fluorescence artifact activation was 4.48%.

As to `COc1ccccc1NS(=O)(=O)c1cc(NC(=O)CCNC(C)=O)ccc1N1CCCCC1`, the fluorescence artifact activation was 0.74%.

In the case of `Cn1c(C(=O)NCCCN2CCCCCC2)cc2c(=O)n(C)c3ccccc3c21`, the fluorescence artifact activation is 3.34%.

For the molecule `CCOC(=O)N1CCC(Nc2cccc(SC)c2)CC1`, the fluorescence artifact activation was 97.8% (active).
